NadD block: inhibitors of S. aureus NadD, primary screen, biochemical, colorimetric, uHTS; Nicotinate-nucleotide adenylyltransferase NadD (Staphylococcus aureus N315); purified NadD enzyme, colorimetric absorbance read-out; inhibition, % at 20 µM; 360,000 tested, 0.78% active; AID 602399, 2012; in the data active = inhibition above about 26%
SUMO1-SIM PPI: modulators of SUMO1 protein-protein interactions, primary screen, biochemical, uHTS. SUMO1 binding to a labelled peptide, TR-FRET, 1 h. inhibition, % at 20 µM. 360,000 tested, 0.33% active; in the data active = inhibition above about 37%
Target sequence (P63165 whole entry, looked up): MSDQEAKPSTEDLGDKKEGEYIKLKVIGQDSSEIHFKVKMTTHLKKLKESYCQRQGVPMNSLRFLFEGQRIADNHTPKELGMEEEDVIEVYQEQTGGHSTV
LMPTP block: LMPTP phosphatase inhibitors, primary screen, biochemical, fluorescence intensity, uHTS; Low molecular weight phosphotyrosine protein phosphatase (Homo sapiens), P24666; recombinant LMPTP-A, OMFP fluorogenic substrate; inhibition, % at 20 µM; 360,000 tested, 0.22% active; AID 651560, 2012;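 active = compounds that cut the enzyme signal by at least half of the control window in the single-dose screen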;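 note: plate controls were DMSO wells with enzyme plus substrate for no effect and substrate without enzyme for full effect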
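Assay system: LMPTP-A, protein tyrosine phosphatase of low molecular weight / Medium: pH 6.0 Bis-Tris buffer with DTT and Triton X-100 / Schedule: 50 min enzyme reaction at room temperature, protected from light / Measured by: endpoint fluorescence intensity from OMFP dephosphorylation / Read-out basis: % inhibition relative to no-enzyme and uninhibited control wells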
DNMT1 block: human DNMT1 methyltransferase inhibitors, primary screen, biochemical, molecular beacon, fluorescence, HinP1I cleavage, uHTS | DNA (cytosine-5)-methyltransferase 1 (Homo sapiens), P26358 | inhibition (reported as % activation of signal), % at 10 µM | 360,000 tested, 0.83% active | AID 588458, 2011; in the data active = inhibition above about 50%
Scp1 inh: Scp-1 phosphatase inhibitors, primary screen, biochemical, colorimetric, uHTS | Carboxy-terminal domain RNA polymerase II polypeptide A small phosphatase 1 (Homo … | Recombinant Scp1, phosphopeptide, malachite green phosphate absorbance | inhibition, % at 20 µM | 340,000 tested, 0.88% active;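 active = inhibition above about 50% at 20 µM, limit read from the data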;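 note: plate controls were DMSO wells with enzyme for no effect and wells lacking enzyme for full effect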
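Times: enzyme reaction 45 min at room temperature, colour 5 min, stabilisation 30 min. Material: SCP-1 catalytic fragment, aa 76-261. Medium: Acidic Tris acetate buffer with magnesium and detergent. Signal: colorimetric free-phosphate detection, absorbance 630 nm. Read-out basis: % inhibition of SCP-1 phosphate liberation. Reagent: Phosphorylated 17-residue peptide substrate.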
STEP inh: STEP phosphatase inhibitors, primary screen, biochemical, fluorescence intensity, uHTS. Tyrosine-protein phosphatase non-receptor type 5 (Homo sapiens), P54829. recombinant STEP, OMFP fluorogenic substrate. inhibition, % at 20 µM. 360,000 tested, 0.25% active;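 active = inhibition at 20 µM, scaled per plate between control wells, above about 37%, limit read from the data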;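 note: 0% = DMSO with enzyme and substrate and 100% = substrate only without enzyme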
Target sequence (P54829 whole entry, looked up): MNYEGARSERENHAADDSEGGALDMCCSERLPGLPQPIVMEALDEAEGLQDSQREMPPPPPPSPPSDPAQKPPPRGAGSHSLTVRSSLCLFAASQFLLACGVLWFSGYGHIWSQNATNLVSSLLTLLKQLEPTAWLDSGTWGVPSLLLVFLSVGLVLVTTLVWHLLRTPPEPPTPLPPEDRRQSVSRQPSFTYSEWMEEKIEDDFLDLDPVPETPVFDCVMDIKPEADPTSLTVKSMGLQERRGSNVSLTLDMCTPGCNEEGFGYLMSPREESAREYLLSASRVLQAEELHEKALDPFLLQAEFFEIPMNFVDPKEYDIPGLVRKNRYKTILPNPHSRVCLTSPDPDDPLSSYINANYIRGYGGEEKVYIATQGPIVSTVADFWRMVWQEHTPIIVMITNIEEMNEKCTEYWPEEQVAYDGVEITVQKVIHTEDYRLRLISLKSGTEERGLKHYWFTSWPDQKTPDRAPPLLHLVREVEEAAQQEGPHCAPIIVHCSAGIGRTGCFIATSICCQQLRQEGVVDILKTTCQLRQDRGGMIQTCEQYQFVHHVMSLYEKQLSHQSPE
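Material: STEP (striatal-enriched tyrosine phosphatase) enzyme, cell-free | Medium: 50 mM Bis-Tris pH 6.0 with 2.5 mM DTT and 0.005% Tween 20 | Read-out: Percent inhibition scaled to no-enzyme and uninhibited-enzyme controls, plate-pattern corrected | Signal: Fluorescence read at 480 nm ex / 540 nm em | Times: 20 min reaction, room temperature, in the dark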
NadD conf: inhibitors of S. aureus NadD, confirmation, biochemical, colorimetric, single concentration; shares compounds with NadD block; purified S. aureus NadD, colorimetric enzyme assay; inhibition, % at 20 µM; 2,000 tested, 13% active; in the data active = inhibition mostly above about 42%, no sharp cut-off; inactive = mostly below about 42%
Numbers without * were called inactive; / = no result given. Shown are actives, neighbours in structure and some others; about 2.3% of the full set was active somewhere.

SMILES	NadD block	SUMO1-SIM PPI	LMPTP block	DNMT1 block	Scp1 inh	STEP inh	NadD conf
O=C(NCCc1c[nH]c2ccccc12)C1CCC(Cn2c(=S)[nH]c3ccccc3c2=O)CC1 (configuration not stated)	32.6*	0.4	4.6	-16.5	-8.0	-1.9	25.1
O=C(CNc1cccc2ccccc12)N/N=C/c1ccccn1	47.7*	-6.2	3.7	-52.2	-4.2	-0.8	1.0
O=C(N/N=C/c1ccc2nccnc2c1)c1ccc(Br)cc1	-0.6	-22.2	-0.2	1.2	36.1	-1.3	/
Cc1cc(Br)c2nc(-c3ccccc3)c(Cc3cccc(Cl)c3)n2c1	31.4*	-5.8	6.4	/	/	/	16.8
CCOc1ccc(NC(=O)CCNC(=O)Cn2cnc3ccccc3c2=O)cc1	-1.2	1.0	-1.4	6.2	-5.2	-2.8	/
CC(C)C[C@@H](CN1CCC[C@@H]1CN1C(=S)NC[C@@H]1Cc1ccc(O)cc1)N1C[C@H](Cc2ccc(O)cc2)N(CCc2ccccc2)C1=S	39.7*	5.8	1.5	-53.0	/	3.4	27.8
O=S(=O)(Nc1nc2ccccc2nc1N1CCN(CCO)CC1)c1cc(F)ccc1F	1.5	0.6	-1.5	-1.0	-2.2	-1.5	/
O=C1Nc2ccccc2N(O)N1c1ccc(Cl)cc1	5.7	0.3	-1.6	-0.1	1.2	1.2	/
COc1ccccc1/C=C/C(=O)NNC(=O)c1cc(C)oc1C	-7.5	-8.7	-0.4	-1.6	1.4	-1.3	/
O=C(/C=C\c1ccc(-c2ccccc2)o1)c1ccccc1	27.3	0.9	0.9	-7.6	-5.3	-0.9	/
Cc1cc2cc(CNC(=S)Nc3ccc(OC(F)(F)F)cc3)ccc2[nH]1	32.5*	-54.0	1.1	-31.9	6.1	0.2	-0.8
Cc1ccc(Cn2nnc3c(=O)[nH]c(C4CCN(S(=O)(=O)c5ccc(S(=O)(=O)NC6CC6)cc5)CC4)nc32)cc1	30.8*	3.1	3.4	-4.0	-7.9	-1.9	43.8*
CC(C)NC(=O)C1(C)CN(S(C)(=O)=O)CC(=O)N1C1CC1 (configuration not stated)	/	-0.3	-0.5	/	/	/	/
O=c1c2c3nc4ccccc4nc3n(Cc3ccccc3)c2ncn1Cc1ccco1	39.1*	-2.3	61.5*	39.1	5.8	2.3	14.1
O=c1cc(-c2ccccc2)oc2cc(O)ccc12	1.3	-4.0	0.1	0.2	-10.0	-2.7	/
COc1ccc2c(c1)C(=O)N1[C@H]3c4cc(Br)ccc4OC[C@@H]3[C@H](c3ccccc3)[C@]1(C)C(=O)N2	30.4*	1.7	0.5	-3.1	-10.3	1.0	24.8
N#C/C(=C\c1c[nH]c2ccccc12)C(=O)Nc1ncc(Cc2ccc(Cl)cc2Cl)s1	38.1*	2.0	2.4	-14.4	-2.7	-1.8	-4.8
Nc1ccc2c(c1)C/C(=C/c1ccco1)C2=O	30.7*	39.9*	67.0*	88.4*	73.1*	10.0	7.6
O=C(Nc1ccc(-c2csc(Nc3ccc(Cl)cc3)n2)cc1)c1cc([N+](=O)[O-])cc(C(F)(F)F)c1	43.1*	-9.0	6.4	-8.6	-0.2	0.1	7.9
CC(=O)c1cccc(S(=O)(=O)N2CCCC(c3nc4c(nnn4Cc4cccc(Cl)c4)c(=O)[nH]3)C2)c1 (configuration not stated)	45.7*	13.2	4.2	-0.5	4.4	0.8	24.3
O=C(Nc1ccc(C2=NCCN2)cc1)c1ccc(C(=O)Nc2ccc(C3=NCCN3)cc2)c([N+](=O)[O-])c1	50.4*	96.0*	82.4*	-6.5	-7.1	14.5	22.2
CC[C@]12c3[nH]c4cc(CCC(=O)N(C)C)ccc4c3CCN1C(=O)[C@@H](CC(=O)NCCC1=CCCCC1)C[C@@H]2C(=O)N1CCN(C(=O)c2ccco2)CC1	1.8	-0.6	-0.4	-2.1	1.3	-0.7	/
Cc1ccc2cc(C#N)c(N3CCCC3)nc2c1C	34.1*	-6.1	2.1	3.0	-3.3	1.3	1.8
O=C(CCCN1C(=O)/C(=C\c2cccs2)SC1=S)Nc1ccc(O)cc1C(=O)O	-6.5	2.6	0.1	-0.3	9.1	18.1	/
Cc1cccc2sc(NNC(=O)c3ccc(S(=O)(=O)N4CC(C)CC(C)C4)cc3)nc12 (configuration not stated)	58.0*	3.5	1.8	-42.6	-8.4	-1.9	54.1*
SMILES	NadD block	SUMO1-SIM PPI	LMPTP block	DNMT1 block	Scp1 inh	STEP inh	NadD conf
CC1CCc2c(sc(Nc3nc4c(F)cccc4s3)c2C(N)=O)C1 (configuration not stated)	36.2*	-3.0	2.5	-10.8	-5.3	2.8	7.9
O=C(Nc1cccc(-c2csc(Nc3ccccc3)n2)c1)c1cc([N+](=O)[O-])cc(C(F)(F)F)c1	37.4*	-7.7	8.6	-20.2	2.6	-0.7	8.6
CC1(c2ccccc2)CC(C)(C)N2C(=O)C3(C(C#N)=C(N)Oc4cc(O)ccc43)c3cccc1c32 (configuration not stated)	4.8	0.7	-0.2	-21.1	-6.1	1.8	/
O=C1C(=O)N(c2ccccn2)C(c2cccc(F)c2)/C1=C(/O)c1ccccc1 (configuration not stated)	5.9	-13.5	-1.4	2.5	-1.1	0.0	/
Cc1cccc(NC(=O)c2nc[nH]c2C(=O)NCCN(CCNC(=O)c2[nH]cnc2C(=O)Nc2cccc(C)c2)CCNC(=O)c2[nH]cnc2C(=O)Nc2cccc(C)c2)c1	41.9*	-6.1	0.7	-11.8	1.7	-1.8	-1.4
Cc1ccc(Cn2nnc3c(=O)[nH]c(C4CCN(S(=O)(=O)c5ccc(C)cc5)CC4)nc32)cc1	21.8	-0.7	3.0	-7.7	-6.5	-0.7	/
CCOC(=O)/C(C#N)=C\c1ccc(O)c(OC)c1	1.5	-14.3	-0.5	2.2	-1.3	3.5	/
CCOc1ccccc1NC(=O)C(NCCc1ccc(OC)cc1)c1ccccc1 (configuration not stated)	3.3	-5.8	2.6	-0.4	7.0	0.6	/
C#CCN(C[C@H]1[C@H](OC(=O)NC2CC2)[C@H](OC(=O)NC2CC2)C[C@H]2C(=O)N(c3ccccc3)C(=O)[C@@H]12)S(=O)(=O)c1ccc(C)cc1	-6.2	2.9	1.1	-4.6	/	0.3	/
Cc1csc(NC(=O)CSc2nnc(NC(=O)COc3ccc(Cl)cc3)s2)n1	35.1*	5.4	14.7	36.4	-5.5	-1.3	13.3

Assay outcomes: PubChem BioAssay, Sanford-Burnham Center for Chemical Genomics
